Data as given in ChEMBL document CHEMBL1629579, “Correlating echinocandin MIC and kinetic inhibition of fks1 mutant glucan synthases for Candida albicans: implications for interpretive breakpoints” (Antimicrob Agents Chemother, 2009).
Converted amounts (≈) assume the structure as drawn. Numbered stars: 1 amine (or outer) side, 2 acyl side, 3 side chain; on linkers, the order of the positions; unused ones are H or OH. Bridge positions count the residues as written; N and C are the ends. Square brackets hold non-standard residues; d marks the D form. Peptide text beside a SMILES is read from it. * marks the point of attachment. hTyr(3S-OH,4S-OH,3'-OSO3H) = N[C@H](C(=O)O)[C@H](O)[C@@H](O)c1ccc(O)c(OS(=O)(=O)O)c1; Orn(4R-OH,5R-OH) = O=C([C@H](C[C@@H](O)[C@@H](O)N[*:3])N[*:1])[*:2]; Pro(3S-OH,4S-Me) = C[C@H]1CN[C@H](C(=O)O)[C@H]1O; X1 = CCCCCOc1ccc(-c2cc(-c3ccc(C(=O)*)cc3)no2)cc1; Gln(3R-OH) = NC(=O)C[C@@H](O)[C@H](N)C(=O)O; Hyp = O=C(O)[C@@H]1C[C@@H](O)CN1

How the values were obtained:
Candida albicans [1] = experiment: Antimicrobial activity against Candida albicans SC5314 by M27-A3 method; format: functional
Summary of the method: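 Broth microdilution per CLSI M27-A3 in RPMI 1640, with and without 50% human serum, in triplicate. C. krusei ATCC 6258 and C. parapsilosis ATCC 22019 served as quality-control strains. MIC reported as arithmetic mean of three repetitions on separate days.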

Candida albicans [2] = experiment: Antimicrobial activity against Candida albicans 1002 by M27-A3 method in presence of 50% human serum; format: functional
Summary of the method: (§1)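 Broth microdilution per CLSI M27-A3 in RPMI 1640, done in triplicate on three separate days. Each strain was tested with and without 50% human serum. C. krusei ATCC 6258 and C. parapsilosis ATCC 22019 served as QC strains. Arithmetic means are reported, and geometric means were used for comparison.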

Candida albicans [3] = experiment: Antimicrobial activity against Candida albicans 3107 by M27-A3 method; format: functional; summary of the method: as §1
Candida albicans [4] = experiment: Antimicrobial activity against Candida albicans 2762 harboring FKS1 T1922C mutant gene and FKS1 hotspot1 F641S mutant gene by M27-A3 method; format: functional; summary of the method: as §1
Candida albicans [5] = experiment: Antimicrobial activity against Candida albicans 2762 harboring FKS1 T1922C mutant gene and FKS1 hotspot1 F641S mutant gene by M27-A3 method in presence of 50% human serum; format: functional; summary of the method: as §1
Candida albicans [6] = experiment: Antimicrobial activity against Candida albicans 205 harboring FKS1 T1933C mutant gene and FKS1 hotspot1 S645P mutant gene by M27-A3 method; format: functional; summary of the method: as §1
Candida albicans [7] = experiment: Antimicrobial activity against Candida albicans 205 harboring FKS1 T1933C mutant gene and FKS1 hotspot1 S645P mutant gene by M27-A3 method in presence of 50% human serum; format: functional; summary of the method: as §1
Candida albicans [8] = experiment: Antimicrobial activity against Candida albicans 89 harboring FKS1 C1934A mutant gene and FKS1 hotspot1 S645Y mutant gene by M27-A3 method in presence of 50% human serum; format: functional; summary of the method: as §1
Candida albicans [9] = experiment: Antimicrobial activity against Candida albicans 149 harboring FKS1 G1942T mutant gene and FKS1 hotspot1 D648Y mutant gene by M27-A3 method; format: functional; summary of the method: as §1
Candida albicans [10] = experiment: Antimicrobial activity against Candida albicans 122 harboring FKS1 C1946A mutant gene and FKS1 hotspot1 P649H mutant gene by M27-A3 method; format: functional; summary of the method: as §1
Candida albicans [11] = experiment: Antimicrobial activity against Candida albicans 122 harboring FKS1 C1946A mutant gene and FKS1 hotspot1 P649H mutant gene by M27-A3 method in presence of 50% human serum; format: functional; summary of the method: as §1
Candida albicans [12] = experiment: Antimicrobial activity against Candida albicans 121 harboring FKS1 G4082A mutant gene and FKS1 hotspot2 R1361H mutant gene by M27-A3 method; format: functional; summary of the method: as §1
Candida albicans [13] = experiment: Antimicrobial activity against Candida albicans 194 harboring FKS1 C1934T/G4082R mutant gene and FKS1 hotspot1 S645F mutant gene and FKS1 hotspot2 R1361R/H mutant gene by M27-A3 method; format: functional; summary of the method: as §1
Candida albicans [14] = experiment: Antimicrobial activity against Candida albicans 90 harboring FKS1 G4082R mutant gene and FKS1 hotspot2 R1361R/H mutant gene by M27-A3 method; format: functional; summary of the method: as §1
Candida albicans [15] = experiment: Antimicrobial activity against Candida albicans A15 harboring FKS1 T1933Y mutant gene and FKS1 hotspot1 S645S/P mutant gene by M27-A3 method in presence of 50% human serum; format: functional; summary of the method: as §1
Candida albicans [16] = experiment: Antimicrobial activity against Candida albicans A15-10 harboring FKS1 T1933C mutant gene and FKS1 hotspot1 S645P mutant by M27-A3 method in presence of 50% human serum; format: functional; summary of the method: as §1
[17] = Inhibition of Candida albicans 36082 1,3-beta-D-glucan synthase subunit FKS1p
Summary of the method: (§2)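 Enzyme is product-entrapped 1,3-β-D-glucan synthase, enriched from membranes of each strain grown at 37°C with shaking in YPD broth to early stationary phase. Filtration polymerization assay uses [3H]UDPG, started by adding enzyme and run 60 min at 25°C. Echinocandins are added as serial dilutions, with 1% DMSO controls for anidulafungin. IC50 is from a variable-slope sigmoidal fit; values are triplicate arithmetic means.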

[18] = Inhibition of Candida albicans 1002 1,3-beta-D-glucan synthase subunit FKS1p
Summary of the method: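 Product-entrapped glucan synthase from YPD-grown cells (37°C, early stationary phase) in a filtration polymerization assay with [3H]UDPG. Echinocandin serial dilutions were added, with 1% DMSO in controls for anidulafungin. Reactions were started with enzyme, run 60 min at 25°C and stopped on ice. IC50 came from a variable-slope sigmoidal fit, in triplicate.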

[19] = Inhibition of Candida albicans 3107 1,3-beta-D-glucan synthase subunit FKS1p; summary of the method: as §2
[20] = Inhibition of Candida albicans 5415 1,3-beta-D-glucan synthase subunit FKS1p T1933C mutant; summary of the method: as §2
[21] = Inhibition of Candida albicans 85 1,3-beta-D-glucan synthase subunit FKS1p C1934T mutant; summary of the method: as §2
[22] = Inhibition of Candida albicans 149 1,3-beta-D-glucan synthase subunit FKS1p G1942T mutant; summary of the method: as §2
Candida albicans SC5314 = experiment: Activity at Candida albicans SC5314 1,3-beta-D-glucan synthase subunit FKS1p
Summary of the method: (§3)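 Glucan synthase from cells grown at 37°C with vigorous shaking to early stationary phase in YPD. Membrane enzyme enriched by product entrapment. Serial echinocandin dilutions; ANF controls held 1% DMSO. Reaction started by adding enzyme, run 60 min at 25°C in a filtration polymerization assay, stopped on ice. IC50 from a variable-slope sigmoidal fit; means of three repetitions on separate days.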

Candida albicans [23] = experiment: Activity at Candida albicans 3795 1,3-beta-D-glucan synthase subunit FKS1p; summary of the method: as §3
Candida albicans [24] = experiment: Activity at Candida albicans 119 1,3-beta-D-glucan synthase subunit FKS1p T1921C mutant
Summary of the method: (§4)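 Product-entrapped 1,3-β-D-glucan synthase from cells grown in YPD at 37°C to early stationary phase. Wells held 50 mM HEPES pH 7.5, 10% glycerol, 1.5 mg/ml BSA, 25 mM KF, 1 mM EDTA, 25 μM GTP-γ-S, 1 μg enzyme and [3H]UDPG (0.015–2 mM). Reactions ran 60 min at 25°C. Vmax and Km came from Lineweaver-Burke plots, in triplicate.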

Candida albicans [25] = experiment: Activity at Candida albicans 177 1,3-beta-D-glucan synthase subunit FKS1p T1922C mutant; summary of the method: as §4
Candida albicans [26] = experiment: Activity at Candida albicans 85 1,3-beta-D-glucan synthase subunit FKS1p C1934T mutant; summary of the method: as §4
Candida albicans [27] = experiment: Activity at Candida albicans 121 1,3-beta-D-glucan synthase subunit FKS1p G4082A mutant; summary of the method: as §4
Candida albicans [28] = experiment: Activity at Candida albicans A15-10 1,3-beta-D-glucan synthase subunit FKS1p T1933C mutant

## CC[C@H](C)C[C@H](C)CCCCCCCCC(=O)N[C@H]1C[C@@H](O)[C@@H](NCCN)NC(=O)[C@@H]2[C@@H](O)CCN2C(=O)[C@H]([C@H](O)CCN)NC(=O)[C@H]([C@H](O)[C@@H](O)c2ccc(O)cc2)NC(=O)[C@@H]2C[C@@H](O)CN2C(=O)[C@H]([C@@H](C)O)NC1=O [CASPOFUNGIN]
Candida albicans [1]
  MIC: 0.42 µg/mL (≈ 0.384 µM)
Candida albicans [2]
  MIC: 0.5 µg/mL
Candida albicans [3]
  MIC: 0.25 µg/mL (≈ 0.229 µM)
Candida albicans [4]
  MIC: 3.33 µg/mL (≈ 3.05 µM)
Candida albicans [5]
  MIC: 8 µg/mL
Candida albicans [6]
  MIC: 8 µg/mL (≈ 7.32 µM)
Candida albicans [7]
  MIC: 8 µg/mL
Candida albicans [8]
  MIC: 8 µg/mL
Candida albicans [9]
  MIC: 2.67 µg/mL (≈ 2.44 µM)
Candida albicans [10]
  MIC: 4 µg/mL (≈ 3.66 µM)
Candida albicans [11]
  MIC: 4 µg/mL
Candida albicans [12]
  MIC: 2 µg/mL (≈ 1.83 µM)
Candida albicans [13]
  MIC: 4 µg/mL (≈ 3.66 µM)
Candida albicans [14]
  MIC: 1 µg/mL (≈ 0.915 µM)
Candida albicans [15]
  MIC: 8 µg/mL
Candida albicans [16]
  MIC: 16 µg/mL
[17]
  IC50: 0.0009 µg/mL (≈ 0.000823 µM)
  Ki: 0.00095 µg/mL (≈ 0.000869 µM)
[18]
  IC50: 0.00175 µg/mL (≈ 0.0016 µM)
  Ki: 0.00626 µg/mL (≈ 0.00573 µM)
[19]
  Ki: 0.00879 µg/mL (≈ 0.00804 µM)
[20]
  IC50: 0.6981 µg/mL (≈ 0.639 µM)
  Ki: 2.12249 µg/mL (≈ 1.94 µM)
[21]
  IC50: 0.4591 µg/mL (≈ 0.42 µM)
  Ki: 0.51933 µg/mL (≈ 0.475 µM)
[22]
  IC50: 0.06822 µg/mL (≈ 0.0624 µM)
  Ki: 0.2 µg/mL (≈ 0.183 µM)
Candida albicans SC5314
  Km: 125 µM
  Vmax: 6.72 nmol/min
Candida albicans [23]
  Km: 88 µM
  Vmax: 6.63 nmol/min
Candida albicans [24]
  Km: 54 µM
  Vmax: 2.54 nmol/min
Candida albicans [25]
  Km: 50 µM
  Vmax: 4.4 nmol/min
Candida albicans [26]
  Km: 25 µM
  Vmax: 1.83 nmol/min
Candida albicans [27]
  Km: 129 µM
  Vmax: 4.41 nmol/min
Candida albicans [28]
  Km: 91 µM
  Vmax: 3.26 nmol/min

## CCCCCOc1ccc(-c2cc(-c3ccc(C(=O)N[C@H]4C[C@@H](O)[C@@H](O)NC(=O)[C@@H]5[C@@H](O)[C@@H](C)CN5C(=O)[C@H]([C@H](O)CC(N)=O)NC(=O)[C@H]([C@H](O)[C@@H](O)c5ccc(O)c(OS(=O)(=O)O)c5)NC(=O)[C@@H]5C[C@@H](O)CN5C(=O)[C@H]([C@@H](C)O)NC4=O)cc3)no2)cc1 [MICAFUNGIN] (X1-[Orn(4R-OH,5R-OH)]T[Hyp][hTyr(3S-OH,4S-OH,3'-OSO3H)][Gln(3R-OH)][Pro(3S-OH,4S-Me)]; lactam 1-C)
Candida albicans [1]
  MIC: 0.05 µg/mL (≈ 0.0394 µM)
Candida albicans [2]
  MIC: 0.5 µg/mL
Candida albicans [3]
  MIC: 0.03 µg/mL (≈ 0.0236 µM)
Candida albicans [4]
  MIC: 1 µg/mL (≈ 0.787 µM)
Candida albicans [5]
  MIC: 16 µg/mL
Candida albicans [6]
  MIC: 4 µg/mL (≈ 3.15 µM)
Candida albicans [7]
  MIC: 8 µg/mL
Candida albicans [8]
  MIC: 8 µg/mL
Candida albicans [9]
  MIC: 0.83 µg/mL (≈ 0.653 µM)
Candida albicans [10]
  MIC: 0.83 µg/mL (≈ 0.653 µM)
Candida albicans [11]
  MIC: 4 µg/mL
Candida albicans [12]
  MIC: 0.25 µg/mL (≈ 0.197 µM)
Candida albicans [13]
  MIC: 2.67 µg/mL (≈ 2.1 µM)
Candida albicans [14]
  MIC: 0.5 µg/mL (≈ 0.394 µM)
Candida albicans [15]
  MIC: 2 µg/mL
Candida albicans [16]
  MIC: 8 µg/mL
[17]
  IC50: 0.0102 µg/mL (≈ 0.00803 µM)
  Ki: 0.02353 µg/mL (≈ 0.0185 µM)
[18]
  IC50: 0.05334 µg/mL (≈ 0.042 µM)
  Ki: 0.03452 µg/mL (≈ 0.0272 µM)
[19]
  IC50: 0.01472 µg/mL (≈ 0.0116 µM)
  Ki: 0.04187 µg/mL (≈ 0.033 µM)
[20]
  IC50: 1.254 µg/mL (≈ 0.987 µM)
  Ki: 2.75301 µg/mL (≈ 2.17 µM)
[21]
  IC50: 0.4498 µg/mL (≈ 0.354 µM)
  Ki: 1.28919 µg/mL (≈ 1.01 µM)
[22]
  IC50: 0.3755 µg/mL (≈ 0.296 µM)
  Ki: 0.48923 µg/mL (≈ 0.385 µM)
Candida albicans SC5314
  Km: 125 µM
  Vmax: 6.72 nmol/min
Candida albicans [23]
  Km: 88 µM
  Vmax: 6.63 nmol/min
Candida albicans [24]
  Km: 54 µM
  Vmax: 2.54 nmol/min
Candida albicans [25]
  Km: 50 µM
  Vmax: 4.4 nmol/min
Candida albicans [26]
  Km: 25 µM
  Vmax: 1.83 nmol/min
Candida albicans [27]
  Km: 129 µM
  Vmax: 4.41 nmol/min
Candida albicans [28]
  Km: 91 µM
  Vmax: 3.26 nmol/min
